Results taken from ChEMBL document CHEMBL1275591, “Cellular pharmacodynamics of the novel biaryloxazolidinone radezolid: studies with infected phagocytic and nonphagocytic cells, using Staphylococcus aureus, Staphylococcus epidermidis, Listeria monocytogenes, and Legionella pneumophila” (Antimicrob Agents Chemother, 2010).
Values after ≈ are worked out from the molar mass of the structure shown.

Tests used:
Staphylococcus aureus [1] = test: Antimicrobial activity against linezolid-susceptible Staphylococcus aureus SA238 after 24 hrs; assay type: functional, organism-based; conditions: SA238, 24 h
Staphylococcus aureus [2] = test: Bacteriostatic activity against linezolid-susceptible Staphylococcus aureus SA238 infected in THP1 cells at pH 7.4 after 24 hrs; assay type: functional, THP-1
Staphylococcus aureus [3] = test: Bacteriostatic activity against linezolid-susceptible Staphylococcus aureus SA238 infected in rat fibroblast cells after 24 hrs; assay type: functional
Outline: (§1)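 Adherent nonphagocytic cells were infected at 5 × 10^7 to 1 × 10^8 bacteria/ml with 2 h phagocytosis. Cells used: Calu-3 bronchial epithelium grown in uncoated flasks, neonatal foreskin keratinocytes on collagen-coated wells, primary human osteoblasts, and primary rat embryo fibroblasts. Antibiotic was then given over a concentration range for 24 h. Cs came from a sigmoidal fit of CFU change.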

Staphylococcus aureus [4] = test: Antimicrobial activity against linezolid-susceptible Staphylococcus aureus SA040 infected in THP1 cells assessed as log reduction in bacterial count after 24 hrs; assay type: functional, THP-1
Outline: (§2)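 Bacteria were phagocytosed by human THP-1 macrophage-like cells, then exposed to a range of drug concentrations for a fixed time: 24 h for S. aureus, S. epidermidis and L. monocytogenes, 48 h for L. pneumophila. Change in CFU versus the initial inoculum was fitted with a sigmoidal curve to give Emin, Emax (relative maximal efficacy), EC50 and static concentration (Cs).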

Staphylococcus aureus [5] = test: Antimicrobial activity against linezolid-susceptible Staphylococcus aureus ATCC 33591 infected in THP1 cells after 24 hrs; assay type: functional, organism-based; conditions: ATCC 33591, THP-1, 24 h; outline: as §2
Staphylococcus aureus [6] = test: Antimicrobial activity against linezolid resistant methicillin-susceptible Staphylococcus aureus SA040L after 24 hrs; assay type: functional
Staphylococcus aureus [7] = test: Antimicrobial activity against Staphylococcus aureus infected in THP1 cells after 24 hrs; assay type: functional, organism-based; conditions: THP-1, 24 h; outline: as §2
Staphylococcus aureus [8] = test: Bacteriostatic activity against linezolid-susceptible Staphylococcus aureus NRS384 infected in THP1 cells after 24 hrs; assay type: functional, THP-1
Outline: (§3)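 Human THP-1 myelomonocytic (macrophage-like) cells infected with S. aureus, then exposed 24 h to a range of antibiotic concentrations. CFU change was measured against the initial inoculum. A sigmoidal dose-response curve was fitted to give Emin, Emax and EC50, and the apparent static concentration (Cs) was taken from the fit.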

Staphylococcus aureus [9] = test: Antimicrobial activity against linezolid-susceptible Staphylococcus aureus ATCC 33591 infected in THP1 cells assessed as log reduction in bacterial count after 24 hrs; assay type: functional, THP-1; outline: as §2
Staphylococcus aureus [10] = test: Antimicrobial activity against methicillin-susceptible Staphylococcus aureus ATCC 25923 after 24 hrs; assay type: functional; conditions: ATCC 25923, 24 h
Staphylococcus aureus [11] = test: Bacteriostatic activity against linezolid-resistant Staphylococcus aureus SA238L infected in human osteoblasts cells after 24 hrs; assay type: functional; outline: as §1
Staphylococcus aureus [12] = test: Antimicrobial activity against methicillin-resistant, vancomycin intermediate Staphylococcus aureus NRS18 after 24 hrs; assay type: functional; conditions: NRS18, 24 h
Staphylococcus aureus [13] = test: Bacteriostatic activity against linezolid-resistant Staphylococcus aureus SA238L infected in rat fibroblast cells after 24 hrs; assay type: functional; outline: as §1
[14] = Ratio of drug level for cellular to extracellular region of Staphylococcus aureus infected human keratinocyte at 4 mg/liter after 2 hrs; assay type: ADME, cell-based
Outline: (§4)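 Cells were exposed to [14C]radezolid for 2 or 24 h. Cell-associated drug in lysates was measured by liquid scintillation counting (detection limit 0.003 mg/liter; linear 0.01–0.78 mg/liter). Content was normalised to cell protein (Lowry). It was converted to apparent cellular concentration at 5 μl per mg protein and expressed relative to the extracellular concentration.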

Staphylococcus aureus [15] = test: Bacteriostatic activity against linezolid-resistant Staphylococcus aureus SA238L infected in HUVEC cells after 24 hrs; assay type: functional
Outline: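 HUVEC were grown in endothelial growth medium on gelatin-treated flasks. They were infected with 2 × 10^6 bacteria/ml for 1 h phagocytosis, then exposed 24 h to graded antibiotic concentrations. CFU change from the initial inoculum was fitted to a sigmoidal curve to obtain the static concentration (Cs).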

Staphylococcus aureus [16] = test: Bacteriostatic activity against linezolid-susceptible Staphylococcus aureus SA238 infected in human osteoblasts cells after 24 hrs; assay type: functional; outline: as §1
[17] = system: Staphylococcus epidermidis; test: Antimicrobial activity against Staphylococcus epidermidis infected in THP1 cells after 24 hrs; assay type: functional, organism-based; conditions: THP-1, 24 h; outline: as §2
[18] = Ratio of drug level for cellular to extracellular region of Staphylococcus aureus infected human keratinocyte at 4 mg/liter after 24 hrs; assay type: ADME, cell-based; outline: as §4
[19] = Ratio of drug level for cellular to extracellular region of Staphylococcus aureus infected human Calu3 cells at 4 mg/liter after 2 hrs; assay type: ADME, cell-based; conditions: calu-3, 2 h; outline: as §4
Staphylococcus aureus [20] = test: Antimicrobial activity against linezolid-susceptible Staphylococcus aureus SA238 infected in rat fibroblast cells assessed as log reduction in bacterial count after 24 hrs; assay type: functional
Outline: (§5)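 S. aureus was internalized by adherent nonphagocytic cells: Calu-3, HUVEC, keratinocytes on collagen-coated wells, osteoblasts, or rat embryo fibroblasts. Inoculum was 5 × 10^7 to 1 × 10^8 bacteria/ml with 2 h phagocytosis (HUVEC: 2 × 10^6/ml, 1 h). Cells were then exposed to graded drug concentrations for 24 h. CFU change versus the original inoculum was fitted sigmoidally for Emax and Cs.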

Staphylococcus aureus [21] = test: Antimicrobial activity against linezolid-resistant Staphylococcus aureus SA238L infected in Calu-3 cells assessed as log reduction in bacterial count after 24 hrs; assay type: functional; outline: as §5
Staphylococcus aureus [22] = test: Antimicrobial activity against linezolid-resistant Staphylococcus aureus SA238L infected in rat fibroblast cells assessed as log reduction in bacterial count after 24 hrs; assay type: functional; outline: as §5
Staphylococcus aureus [23] = test: Antimicrobial activity against linezolid-resistant Staphylococcus aureus SA238L infected in THP1 cells after 24 hrs; assay type: functional, organism-based; conditions: THP-1, 24 h; outline: as §2
Staphylococcus aureus [24] = test: Antimicrobial activity against community acquired methicillin-resistant Staphylococcus aureus NRS384 after 24 hrs; assay type: functional; conditions: NRS384, 24 h
Staphylococcus aureus [25] = test: Bacteriostatic activity against linezolid-susceptible Staphylococcus aureus NRS18 infected in THP1 cells after 24 hrs; assay type: functional, THP-1; outline: as §3
Staphylococcus aureus [26] = test: Antimicrobial activity against methicillin-susceptible Staphylococcus aureus SA040 after 24 hrs; assay type: functional; conditions: SA040, 24 h
Staphylococcus aureus [27] = test: Antimicrobial activity against linezolid-susceptible Staphylococcus aureus ATCC 25923 infected in THP1 cells assessed as log reduction in bacterial count after 24 hrs; assay type: functional, THP-1; outline: as §2
Listeria monocytogenes = test: Antimicrobial activity against Listeria monocytogenes infected in THP1 cells after 24 hrs; assay type: functional, organism-based; conditions: THP-1, 24 h; outline: as §2
Staphylococcus aureus [28] = test: Antimicrobial activity against community acquired methicillin-resistant Staphylococcus aureus NRS192 after 24 hrs; assay type: functional; conditions: NRS192, 24 h
Staphylococcus aureus [29] = test: Antimicrobial activity against linezolid-susceptible Staphylococcus aureus SA238 infected in HUVEC cells assessed as log reduction in bacterial count after 24 hrs; assay type: functional; outline: as §5
[30] = Ratio of drug level for cellular to extracellular region of Staphylococcus aureus infected rat fibroblast at 4 mg/liter after 24 hrs; assay type: ADME, cell-based; outline: as §4
Staphylococcus aureus [31] = test: Antimicrobial activity against hospital acquired methicillin-resistant, vancomycin resistant Staphylococcus aureus VRS1 after 24 hrs; assay type: functional; conditions: VRS1, 24 h
Staphylococcus aureus [32] = test: Antimicrobial activity against linezolid-susceptible Staphylococcus aureus SA040 infected in THP1 cells after 24 hrs; assay type: functional, organism-based; conditions: SA040, THP-1, 24 h; outline: as §2
Staphylococcus aureus [33] = test: Antimicrobial activity against linezolid-resistant Staphylococcus aureus SA238L infected in THP1 cells assessed as log reduction in bacterial count after 24 hrs; assay type: functional, THP-1; outline: as §2

CC(=O)NC[C@H]1CN(c2ccc(-c3ccc(CNCc4cnn[nH]4)cc3)c(F)c2)C(=O)O1 [RADEZOLID]
EC50 (Staphylococcus aureus [1]): 0.16 µg/mL (≈ 0.365 µM) | Activity (Staphylococcus aureus [2]): 1.04 mg/L | Activity (Staphylococcus aureus [3]): 0.6 mg/L | log10cfu (Staphylococcus aureus [4]): -0.96 | EC50 (Staphylococcus aureus [5]): 0.12 µg/mL (≈ 0.274 µM) | MIC (Staphylococcus aureus [6]): 2 µg/mL (≈ 4.56 µM) | EC50 (Staphylococcus aureus [7]): 0.24 µg/mL (≈ 0.547 µM) | Activity (Staphylococcus aureus [8]): 0.32 mg/L | log10cfu (Staphylococcus aureus [9]): -0.56 | MIC (Staphylococcus aureus [10]): 0.25 µg/mL (≈ 0.57 µM) | Activity (Staphylococcus aureus [11]): 0.6 mg/L | MIC (Staphylococcus aureus [12]): 0.25 µg/mL (≈ 0.57 µM) | Activity (Staphylococcus aureus [13]): 0.6 mg/L | Ratio [14]: 12.6 | Activity (Staphylococcus aureus [15]): 0.6 mg/L | Activity (Staphylococcus aureus [16]): 0.6 mg/L | EC50 [17]: 1.51 µg/mL (≈ 3.44 µM) | Ratio [18]: 16.1 | Ratio [19]: 8.5 | log10cfu (Staphylococcus aureus [20]): 0.6 | log10cfu (Staphylococcus aureus [21]): 0.6 | log10cfu (Staphylococcus aureus [22]): 0.6 | EC50 (Staphylococcus aureus [23]): 0.29 µg/mL (≈ 0.661 µM) | MIC (Staphylococcus aureus [24]): 0.5 µg/mL (≈ 1.14 µM) | Activity (Staphylococcus aureus [25]): 0.28 mg/L | MIC (Staphylococcus aureus [26]): 1 µg/mL (≈ 2.28 µM) | log10cfu (Staphylococcus aureus [27]): -0.57 | EC50 (Listeria monocytogenes): 0.04 µg/mL (≈ 0.0912 µM) | MIC (Staphylococcus aureus [28]): 0.5 µg/mL (≈ 1.14 µM) | log10cfu (Staphylococcus aureus [29]): 0.6 | Ratio [30]: 10.9 | MIC (Staphylococcus aureus [31]): 0.5 µg/mL (≈ 1.14 µM) | EC50 (Staphylococcus aureus [32]): 0.09 µg/mL (≈ 0.205 µM) | log10cfu (Staphylococcus aureus [33]): -0.77
